# Results as given in ChEMBL document CHEMBL4689842, “EUbOPEN Chemogenomics Library wave 1” (2021).
# Test system: HEK-293T
# Assay: Multiplex assay against HEK293T;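 on Population Tubulin-Different-Phenotype (%): share of the cells with healthy nuclei that show this phenotype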
# Type: toxicity, cell-based
# Conditions: human
# Summary of the method: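 Four dyes were applied at seeding to live cells: Hoechst33342, BioTracker Green Microtubule Cytoskeleton Dye, MitoTracker Red and Annexin V Alexa Fluor 680. Imaging after compound addition used a CQ1 microscope at 37°C and 5% CO2. CellPathfinder machine-learning gating then sorted cells into Hoechst high-intensity objects or normal cells, normal cells into healthy, pyknosed or fragmented nuclei, and pyknosed cells into mitotic or apoptotic, with tubulin, mitochondrial-mass and membrane-permeability phenotypes given as per cents of healthy-nucleus cells.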
# [1] = 12 h, 1 µM, compound concentration 1 uM, replicate 1
# [2] = 12 h, 1 µM, compound concentration 1 uM, replicate 2
# [3] = 12 h, 10 µM, compound concentration 10 uM, replicate 1
# [4] = 12 h, 10 µM, compound concentration 10 uM, replicate 2
# [5] = 24 h, 1 µM, compound concentration 1 uM, replicate 1
# [6] = 24 h, 1 µM, compound concentration 1 uM, replicate 2
# [7] = 24 h, 10 µM, compound concentration 10 uM, replicate 1
# [8] = 24 h, 10 µM, compound concentration 10 uM, replicate 2
# [9] = 48 h, 1 µM, compound concentration 1 uM, replicate 1
# [10] = 48 h, 1 µM, compound concentration 1 uM, replicate 2
# [11] = 48 h, 10 µM, compound concentration 10 uM, replicate 1
# [12] = 48 h, 10 µM, compound concentration 10 uM, replicate 2
smiles,measurement,setting,value
Cc1c[nH]c2nccc(Oc3c(F)cc(Nc4cc(Cl)nc(N)n4)cc3F)c12 [BAY-549],Population Apoptotic (%),[1],37%
same,Population Fragmented Nuclei (%),[1],15%
same,Population Healthy Nuclei (%),[1],32%
same,Population Hoechst High Intensity Objects (%),[1],12%
same,Population Membrane Permeable-Phenotype (%),[1],0%
same,Population Mitochondria Different-Phenotype (%),[1],71%
same,Population Mitotic Cells (%),[1],62%
same,Population Normal (%),[1],87%
same,Population Pyknosed Nuclei (%),[1],52%
same,Population Tubulin-Different-Phenotype (%),[1],31%
same,Total Cell Count,[1],310
same,Population Apoptotic (%),[2],13%
same,Population Fragmented Nuclei (%),[2],7%
same,Population Healthy Nuclei (%),[2],54%
same,Population Hoechst High Intensity Objects (%),[2],4%
same,Population Membrane Permeable-Phenotype (%),[2],8%
same,Population Mitochondria Different-Phenotype (%),[2],8%
same,Population Mitotic Cells (%),[2],86%
same,Population Normal (%),[2],95%
same,Population Pyknosed Nuclei (%),[2],37%
same,Population Tubulin-Different-Phenotype (%),[2],14%
same,Total Cell Count,[2],236
same,Population Apoptotic (%),[3],45%
same,Population Fragmented Nuclei (%),[3],9%
same,Population Healthy Nuclei (%),[3],45%
same,Population Hoechst High Intensity Objects (%),[3],8%
same,Population Mitochondria Different-Phenotype (%),[3],65%
same,Population Mitotic Cells (%),[3],54%
same,Population Normal (%),[3],91%
same,Population Pyknosed Nuclei (%),[3],44%
same,Population Tubulin-Different-Phenotype (%),[3],5%
same,Total Cell Count,[3],370
same,Population Apoptotic (%),[4],16%
same,Population Fragmented Nuclei (%),[4],5%
same,Population Healthy Nuclei (%),[4],42%
same,Population Hoechst High Intensity Objects (%),[4],3%
same,Population Membrane Permeable-Phenotype (%),[4],0%
same,Population Mitochondria Different-Phenotype (%),[4],11%
same,Population Mitotic Cells (%),[4],83%
same,Population Normal (%),[4],96%
same,Population Pyknosed Nuclei (%),[4],52%
same,Population Tubulin-Different-Phenotype (%),[4],1%
same,Total Cell Count,[4],247
same,Population Apoptotic (%),[5],45%
same,Population Fragmented Nuclei (%),[5],14%
same,Population Healthy Nuclei (%),[5],32%
same,Population Hoechst High Intensity Objects (%),[5],10%
same,Population Membrane Permeable-Phenotype (%),[5],2%
same,Population Mitochondria Different-Phenotype (%),[5],47%
same,Population Mitotic Cells (%),[5],54%
same,Population Normal (%),[5],89%
same,Population Pyknosed Nuclei (%),[5],52%
same,Population Tubulin-Different-Phenotype (%),[5],25%
same,Total Cell Count,[5],284
same,Population Apoptotic (%),[6],18%
same,Population Fragmented Nuclei (%),[6],13%
same,Population Healthy Nuclei (%),[6],66%
same,Population Hoechst High Intensity Objects (%),[6],3%
same,Population Membrane Permeable-Phenotype (%),[6],8%
same,Population Mitochondria Different-Phenotype (%),[6],10%
same,Population Mitotic Cells (%),[6],81%
same,Population Normal (%),[6],96%
same,Population Pyknosed Nuclei (%),[6],19%
same,Population Tubulin-Different-Phenotype (%),[6],7%
same,Total Cell Count,[6],255
same,Population Apoptotic (%),[7],48%
same,Population Fragmented Nuclei (%),[7],11%
same,Population Healthy Nuclei (%),[7],41%
same,Population Hoechst High Intensity Objects (%),[7],9%
same,Population Mitochondria Different-Phenotype (%),[7],51%
same,Population Mitotic Cells (%),[7],51%
same,Population Normal (%),[7],90%
same,Population Pyknosed Nuclei (%),[7],46%
same,Population Tubulin-Different-Phenotype (%),[7],4%
same,Total Cell Count,[7],375
same,Population Apoptotic (%),[8],31%
same,Population Fragmented Nuclei (%),[8],6%
same,Population Healthy Nuclei (%),[8],49%
same,Population Hoechst High Intensity Objects (%),[8],2%
same,Population Membrane Permeable-Phenotype (%),[8],0%
same,Population Mitochondria Different-Phenotype (%),[8],21%
same,Population Mitotic Cells (%),[8],68%
same,Population Normal (%),[8],97%
same,Population Pyknosed Nuclei (%),[8],44%
same,Population Tubulin-Different-Phenotype (%),[8],5%
same,Total Cell Count,[8],233
same,Population Apoptotic (%),[9],48%
same,Population Fragmented Nuclei (%),[9],29%
same,Population Healthy Nuclei (%),[9],34%
same,Population Hoechst High Intensity Objects (%),[9],9%
same,Population Membrane Permeable-Phenotype (%),[9],1%
same,Population Mitochondria Different-Phenotype (%),[9],24%
same,Population Mitotic Cells (%),[9],51%
same,Population Normal (%),[9],90%
same,Population Pyknosed Nuclei (%),[9],36%
same,Population Tubulin-Different-Phenotype (%),[9],24%
same,Total Cell Count,[9],307
same,Population Apoptotic (%),[10],28%
same,Population Fragmented Nuclei (%),[10],25%
same,Population Healthy Nuclei (%),[10],64%
same,Population Hoechst High Intensity Objects (%),[10],2%
same,Population Membrane Permeable-Phenotype (%),[10],8%
same,Population Mitochondria Different-Phenotype (%),[10],4%
same,Population Mitotic Cells (%),[10],71%
same,Population Normal (%),[10],97%
same,Population Pyknosed Nuclei (%),[10],10%
same,Population Tubulin-Different-Phenotype (%),[10],10%
same,Total Cell Count,[10],336
same,Population Apoptotic (%),[11],60%
same,Population Fragmented Nuclei (%),[11],16%
same,Population Healthy Nuclei (%),[11],34%
same,Population Hoechst High Intensity Objects (%),[11],9%
same,Population Mitochondria Different-Phenotype (%),[11],45%
same,Population Mitotic Cells (%),[11],39%
same,Population Normal (%),[11],90%
same,Population Pyknosed Nuclei (%),[11],48%
same,Population Tubulin-Different-Phenotype (%),[11],6%
same,Total Cell Count,[11],330
same,Population Apoptotic (%),[12],56%
same,Population Fragmented Nuclei (%),[12],4%
same,Population Healthy Nuclei (%),[12],47%
same,Population Hoechst High Intensity Objects (%),[12],3%
same,Population Membrane Permeable-Phenotype (%),[12],1%
same,Population Mitochondria Different-Phenotype (%),[12],10%
same,Population Mitotic Cells (%),[12],43%
same,Population Normal (%),[12],96%
same,Population Pyknosed Nuclei (%),[12],47%
same,Population Tubulin-Different-Phenotype (%),[12],8%
same,Total Cell Count,[12],219
